Screening results: PubChem, several laboratories
Runt-SMMHC FRET: inhibitors of human RUNX1 Runt domain binding to CBFb-SMMHC; Q01196+Q13951; Cerulean-Runt/Venus-CBFb-SMMHC FRET ratio 530/480, 1 h; inhibition, % at 20 µM; hit rate 0.74% among 220,000; AID 1434;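 active = mean inhibition across duplicate retests at 20 µM reaching about 50%, limit read from the data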;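 also: 0% = DMSO wells and 100% = wells with excess untagged CBFb-SMMHC; inhibitors lower the FRET ratio by blocking Runt binding to CBFb-SMMHC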
Hck Nef HTS: human Hck-Nef kinase inhibition; hit rate 0.68% among 220,000; AID 463187; P08631; Recombinant Hck-YEEI plus Nef, Z-Lyte FRET kinase assay; inhibition, % at 20 µM;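 active = Hck-Nef kinase inhibition above about 50%, limit read from the data; inactive = inhibition below that limit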;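 also: 0% = DMSO with Hck plus Nef and 100% = Hck alone without Nef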
Target sequence (P08631 whole entry, looked up): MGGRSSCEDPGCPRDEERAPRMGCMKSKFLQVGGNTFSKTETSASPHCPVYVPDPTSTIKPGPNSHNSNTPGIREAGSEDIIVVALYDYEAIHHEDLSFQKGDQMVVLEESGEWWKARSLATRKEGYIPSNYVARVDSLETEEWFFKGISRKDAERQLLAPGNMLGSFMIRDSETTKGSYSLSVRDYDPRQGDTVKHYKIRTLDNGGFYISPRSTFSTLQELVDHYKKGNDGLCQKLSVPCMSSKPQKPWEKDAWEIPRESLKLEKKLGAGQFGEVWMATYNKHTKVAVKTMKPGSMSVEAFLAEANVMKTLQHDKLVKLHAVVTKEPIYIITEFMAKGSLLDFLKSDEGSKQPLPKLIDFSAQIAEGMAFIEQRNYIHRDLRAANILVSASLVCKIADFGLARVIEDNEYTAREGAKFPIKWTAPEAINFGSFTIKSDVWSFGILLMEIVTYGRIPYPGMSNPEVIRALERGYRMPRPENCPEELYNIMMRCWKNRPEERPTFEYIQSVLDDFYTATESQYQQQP
Runt-CBFb FRET: Runt domain-CBFb interaction inhibition; inhibition, % at 20 µM; hit rate 0.46% among 220,000; Q01196+Q13951; Cerulean-Runt/Venus-CBFb FRET ratio 530/480, 1 h; AID 1496;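 active = inhibition over about 50% at 20 µM in the single-dose screen, limit read from the data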;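 also: 0% = DMSO wells and 100% = excess unlabeled CBFb competitor control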
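System: Cerulean-labeled Runt domain protein | Quantity: 100 nM of each labeled protein | Schedule: 1 h compound exposure, room temperature | Detection: Fluorescence energy transfer, 422 nm excitation, 530/480 nm emission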
Tb hexokinase: blocks Trypanosoma brucei hexokinase 1 activity; recombinant TbHK1, G6PDH-coupled NADH A340; inhibition, % at 10 µM; hit rate 0.11% among 220,000;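 active = inhibition of 50% or more in the single-dose primary screen; inactive = inhibition below 50%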
RanGTP-Impb inh: inhibitors of RanGTP-importin-beta interaction, primary screen, biochemical, FRET, CFP-Ran, YFP-importin-beta, homogeneous; AID 2216; cell-free CFP-Ran/YFP-importin-beta FRET ratio; inhibition, % (concentration not given with the values); hit rate 1.1% among 300,000;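 active = more than half of the replicate wells show a fall in the fluorescence ratio signal beyond about 16%, limit read from the data, passing the limit was not always enough; inconclusive = exactly half of the replicate wells pass the set limit; inactive = fewer than half of replicates pass the limit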;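 also: 0% = DMSO wells and 100% = Ran loaded with GDP instead of GTP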
14-3-3 Bad PPI: disrupts binding of bovine 14-3-3 zeta to phospho-Bad peptide; P63103; TR-FRET 14-3-3zeta/Dy647-pBad peptide displacement, 1 h; inhibition, % at 21.7 µM; hit rate 0.71% among 220,000; AID 781;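 active = inhibition above about 70%, limit read from the data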;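 also: 0% = full 14-3-3 plus peptide FRET controls and 100% = background without 14-3-3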
An asterisk follows results filed as active; ? = inconclusive; . = no result shown; [ ] = another dose, or the depositor's remark. Hits are enriched below; roughly 2.2% of the tested compounds scored in any of these assays.

SMILES | Runt-SMMHC FRET | Hck Nef HTS | Runt-CBFb FRET | Tb hexokinase | RanGTP-Impb inh | 14-3-3 Bad PPI
Cc1ccc(/C=C(\C#N)C(=O)NC(C)C)o1 | 1 | 5 | -1 | -33 | 0 | -1
O=C(c1ccccc1)c1ccc(OCCCCN2CCCCC2)cc1 | -1 | -2 | -1 | 5 | 3 | 74*
COCCC(=O)Nc1ccc2c(c1)CN(C(=O)c1ccc(CSC)o1)CC2 | . | . | . | . | -2 | .
COc1cc(C(=O)NCCNc2nc3ccc(C)cc3cc2C#N)cc(OC)c1OC | . | . | . | . | 81* | .
CC(=O)OCCOc1nc(N(C)C)nc(N(C)C)n1 | -1 | 4 | -1 | 36 | 8 | 1
O=C1COc2ccccc2N1Cc1c(F)cccc1Cl | . | . | . | . | 3 | .
CN(C)c1ccc(C(=S)N2CCCCCC2)cc1 | 1 | 2 | 2 | -12 | 0 | -12
O=C(CSc1ccsc1[N+](=O)[O-])NCc1ccco1 | -2 | 4 | 4 | -7 | -3 | -1
Cc1ccc(C(=O)Nc2ccc(S(=O)(=O)N3CCOCC3)cc2)cc1Br | . | . | . | . | 4 | .
NS(=O)(=O)c1ccc2c(c1)oc(=O)c1cc(S(N)(=O)=O)ccc12 | -4 | 22 | 2 | -1 | -6 | -9
O=[N+]([O-])c1cc(S(=O)(=O)NCCCN2CCOCC2)ccc1Cl | -4 | 4 | 0 | 22 | -1 | 0
Cc1ccc(C)c(OCC(=O)N/N=C\c2cccn2C)c1 | -2 | 28 | -2 | -19 | 2 | -15
c1ccc(CNc2ncnc3nc[nH]c23)nc1 | 1 | 2 | -1 | 7 | 3 | -12
Cn1c(=O)n(C)c2cc(S(=O)(=O)O)ccc21 | 3 | 2 | -1 | 2 | 1 | 74*
COc1ccc(CN2C(=O)CC(C(=O)NCCc3ccc(S(N)(=O)=O)cc3)SC2=Nc2ccccc2)cc1 (stereo not given) | -4 | 17 | -5 | -20 | -1 | 1
C=CCn1c(NC(=O)c2ccc(Br)o2)c(S(=O)(=O)c2ccccc2)c2nc3ccccc3nc21 | 35 | 35 | 8 | -19 | 45* | 13
CC(C)OCC(O)CN1CCN(CCN2C(=O)c3cccc4cccc(c34)C2=O)CC1 (stereo not given) | . | . | . | . | 4 | .
Cc1cccc(NC(=O)/C(C#N)=C/c2cn(CC(=O)NCc3ccco3)c3ccccc23)c1C | -46 | 6 | -60 | 2 | 57* | 1
CCOC(=O)c1ccc(Nc2ccc(-c3ccc(OC)c(OC)c3)nn2)cc1 | -6 | 7 | -6 | -11 | 0 | 81*
CCCn1c(=N)c(S(=O)(=O)c2ccccc2)cc2c(=O)n3ccccc3nc21 | 84* | -7 | 22 | -17 | 198* | -3
O=C(CCCCl)NC(=S)Nc1ccc(N2CCOCC2)cc1 | -4 | 6 | 0 | -14 | ? | -5
Cc1ccc2occ(CN3CCN(c4ccccc4)CC3)c(=O)c2c1 | 2 | 0 | 0 | -6 | -5 | 18
COCCNC(=S)N=Nc1c(O)[nH]c2c(C)cc(C)cc12 | -1 | 5 | -1 | -6 | 156* | -23
COc1cc(/C=N/N2C(=O)CSC2=S)cc(Br)c1O | -39 | 76* | 5 | -24 | . | 8
C=CCn1c(SCC(=O)NCCO)nc2sc(C)c(C)c2c1=O | 0 | 27 | -2 | -10 | -2 | 3
SMILES | Runt-SMMHC FRET | Hck Nef HTS | Runt-CBFb FRET | Tb hexokinase | RanGTP-Impb inh | 14-3-3 Bad PPI
CC1(C(=O)O)Sc2[nH]c(=O)sc2C2c3ccccc3OC(=O)C21 (stereo not given) | 2 | -1 | 13 | -8 | 48* | 7
CCn1c(C)c(C(C)=O)c(N2CCN(c3ccccc3)CC2)nc1=S | 11 | 2 | -62 | -11 | 19* | -7
Cc1cc(OCc2ccc(C(=O)n3cccn3)o2)ccc1Cl | -12 | 1 | 1 | -6 | 67* | -3
CCC(=O)NNc1ncnc2ccccc12 | -1 | 1 | 2 | -18 | 4 | 15
Cc1ccccc1NC(=S)NN1CCN(C)CC1 | 3 | 1 | -3 | 2 | 0 | 1
N#CC1=C(N)Oc2cc(N)ccc2C1c1cccc(Br)c1 (stereo not given) | . | . | . | . | 55* | .
O=C(NCc1ccccn1)C(C(=O)c1cccc([N+](=O)[O-])c1)n1cc(Cl)ccc1=O (stereo not given) | 2 | 17 | -2 | -11 | 2 | -8
CC(C)(C)OC(=O)N1CC=C2C(C#N)=C(N)C(C#N)(C#N)C(c3cccs3)C2C1 (stereo not given) | -12 | -2 | -1 | -10 | -3 | -6
CCOC(=O)CSc1nnc2n1C(C)(C)Cc1ccccc1-2 | -8 | 2 | -3 | 6 | ? | 12
O=C(c1ccc(Cl)cc1)N1CCC(C(=O)N2CCCc3ccccc32)CC1 | . | . | . | . | -1 | .
CCOC(=O)Cc1ccc2sc(-c3ccccc3)nc2c1 | 0 | 2 | -2 | 36 | 0 | 4
COC(=O)Cc1cc(=O)n2[nH]c(C)nc2n1 | 3 | -10 | -1 | -1 | 18* | -5
Cc1cc(C)c2c3c(sc2n1)C(c1cccc(F)c1)C(C#N)=C(N)O3 (stereo not given) | 62* | -16 | 90* | 0 | 91* | -9
CNC(=O)/C=C1\NC(C)(C)Cc2ccccc21 | 0 | 1 | 0 | -11 | 2 | 30
CC(=O)Nc1ccccc1NC(=O)C/C(C)=N/NC(=O)c1ccccn1 | . | 17 | . | 0 | -1 | -12
C=CCn1c(NC(=O)c2ccco2)c(S(=O)(=O)c2ccccc2)c2nc3ccccc3nc21 | 41 | . | 9 | . | . | .
CCN1/C(=C\C=C(C(C)=O)C(C)=O)Sc2ccccc21 | -175 | 11 | -81 | -6 | 3 | -6
Clc1ccc(-c2ccnc(-n3cccc3)n2)s1 | 68* | 5 | 13 | -5 | 2 | -10
CC(C)N1CCc2c(sc(NC(=O)c3ccc(S(=O)(=O)N4CCc5ccccc54)cc3)c2C(N)=O)C1 | 26 | -56 | -14 | -22 | 90* | 53
Cc1cc(O)cc(=O)n1Cc1ccccc1 | . | . | . | . | -2 | .
Cc1cc(C)c(S(=O)(=O)Nc2ccc(OCC(=O)O)cc2)c(C)c1 | -9 | 2 | 0 | -3 | 3 | -5
CCn1nc(NC(=O)c2ccncc2)c2cc3cc(C)ccc3nc21 | 22 | 6 | 8 | -6 | 12 | 6
Cc1cc(C)n(CCC(=O)N/N=C/c2c(O)ccc3ccccc23)n1 | 45 | 10 | 29 | -25 | 36* | -5
CCOc1ccc(CN2CCC(C(=O)N3CCN(c4ccccc4F)CC3)CC2)cc1OC | 1 | -3 | -2 | 0 | 1 | 74*
C=C(C)Cn1c(NCCOC)nc2c1c(=O)[nH]c(=O)n2C | 0 | -1 | 0 | 4 | 0 | 0
Cc1cccn2c(=O)c3cc(S(=O)(=O)c4ccc(F)cc4)c(=N)n(Cc4ccco4)c3nc12 | 81* | 18 | 10 | -10 | 84* | -5
COc1ccc(CCNC2CC(C)N(C)CC2C)cc1OC (stereo not given) | 27 | -1 | 20 | 1 | 27* | 7
CCOc1ccc(NC(=O)CN(C)C(=O)c2cccnc2Sc2ccc(C)c(C)c2)cc1OCC | . | . | . | . | 5 | .
CCN1CCN(CCOc2ccccc2-c2ccccc2)CC1 | 1 | 17 | 0 | 0 | 1 | 29
